Publication PMC7233196 (ACS chemical biology, 2020)

What was measured:
Experiment in all cases: BRET ratio titration, purified sensor
Format in all cases: binding
[1] = molecular target: tVYN-NtΔ (NtYcgRΔ); settings: read-out: KD(nM)^a; 3 nM sensor; pH 7.2, 100 mM KCl, 10 mM DTT, 0.1% BSA, 28 °C; Hill fit
How it was run: (§1)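 Coelenterazine-h substrate (60 μM in HEPES/KCl/300 mM ascorbate, pre-equilibrated ≥30 min at RT) added, 20 μL into 100 μL. Emission read at 460 and 530 nm, 28 °C, every 30 s for 10 min. BRET ratio taken at 2 min.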

[2] = molecular target: tVYN-Nt (NtYcgR); settings: read-out: KD(nM)^a; 3 nM sensor; pH 7.2, 100 mM KCl, 10 mM DTT, 0.1% BSA, 28 °C; Hill fit
How it was run: as §1

[3] = molecular target: T1, VYN-Ec (EcYcgR) (Escherichia coli, UniProt P76010)
T1 sequence (P76010 1-244): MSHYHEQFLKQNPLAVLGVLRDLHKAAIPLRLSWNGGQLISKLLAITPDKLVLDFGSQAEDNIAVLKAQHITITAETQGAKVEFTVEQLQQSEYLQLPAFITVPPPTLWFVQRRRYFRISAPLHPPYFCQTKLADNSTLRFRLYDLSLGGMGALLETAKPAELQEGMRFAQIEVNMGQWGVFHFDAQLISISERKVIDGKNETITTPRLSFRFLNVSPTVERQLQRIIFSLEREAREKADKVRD
How it was run: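 Coelenterazine-h prepared at 60 μM in HEPES/KCl/300 mM ascorbate (≥30 min RT), then added. Emission at 460 and 530 nm read at 30 s intervals for 10 min, 28 °C; BRET ratio taken 2 min post-substrate.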

[4] = molecular target: Vcp229-Nt (NtYcgR); settings: read-out: KD(nM)^a; 3 nM sensor; pH 7.2, 100 mM KCl, 10 mM DTT, 0.1% BSA, 28 °C; Hill fit
How it was run: as §1

[5] = molecular target: tVYN-Tb (TbYcgR); settings: read-out: KD(nM)^a; 3 nM sensor; pH 7.2, 100 mM KCl, 10 mM DTT, 0.1% BSA, 28 °C; Hill fit
How it was run: as §1

[6] = molecular target: VYN-Tb (TbYcgR); settings: read-out: KD(nM)^a; 3 nM sensor; pH 7.2, 100 mM KCl, 10 mM DTT, 0.1% BSA, 28 °C; Hill fit
How it was run: as §1

[7] = molecular target: Vcp157-Cp (CpYcgR); settings: read-out: KD(nM)^a; 3 nM sensor; pH 7.2, 100 mM KCl, 10 mM DTT, 0.1% BSA, 28 °C; Hill fit
How it was run: as §1

[8] = molecular target: Vcp173-Nt (NtYcgR); settings: read-out: KD(nM)^a; 3 nM sensor; pH 7.2, 100 mM KCl, 10 mM DTT, 0.1% BSA, 28 °C; Hill fit
How it was run: as §1

[9] = molecular target: VYN-Nt (NtYcgR); settings: read-out: KD(nM)^a; 3 nM sensor; pH 7.2, 100 mM KCl, 10 mM DTT, 0.1% BSA, 28 °C; Hill fit
How it was run: as §1

SMILES: Nc1nc2c(ncn2[C@@H]2O[C@@H]3COP(=O)(O)O[C@H]4[C@@H](O)[C@H](n5cnc6c(=O)[nH]c(N)nc65)O[C@@H]4COP(=O)(O)O[C@H]3[C@H]2O)c(=O)[nH]1 [c-di-GMP]
- Kd [1]: 54 ± 4 nM
- Kd [2]: 20 ± 1 nM
- Kd [3]: 50 ± 4 nM
- Kd [4]: 14 ± 1 nM
- Kd [5]: 12 ± 1 nM
- Kd [6]: 8 ± 0.4 nM
- Kd [7]: 96 ± 6 nM
- Kd [8]: 17 ± 4 nM
- Kd [9]: 14 ± 4 nM
